Where a SMILES comes first, the peptide text is derived from it.
Tests used:
Rattus norvegicus [1] = species on record: Rattus norvegicus; test: In vitro anti-oxytocic activity on isolated estrogen treated rat uteri without Mg+2; format: functional; details: read-out: pA2 (converted)
How it was run: (§1)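 Uteri isolated from estrogen-treated female rats, suspended in medium containing either no Mg2+ or 0.5 mM Mg2+. Agonism estimated by the Holton method. Antagonistic pA2 values determined as described by Schild.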

Rattus norvegicus [2] = species on record: Rattus norvegicus; test: In vitro anti-oxytocic activity on isolated estrogen treated rat uteri with 0.5 mM Mg+2; format: functional; details: read-out: pA2 (converted); how it was run: as §1
Rattus norvegicus [3] = species on record: Rattus norvegicus; test: Anti vasopressor activity was determined; format: functional, organism-based; details: read-out: pA2 (converted)
How it was run: (§2)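 Vasopressor assay in urethane-anesthetized, phenoxybenzamine-treated rats, given by intravenous injection. Effective dose in nmol/kg is the antagonist dose that cuts the response to 2x units of agonist down to the response to 1x unit given before antagonist. USP posterior pituitary reference standard.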

Rattus norvegicus [4] = test: Dose that reduces the response seen with 2x units of agonist to equal the response seen with 1x unit of agonist administered before antagonist; format: functional; how it was run: as §2
Rattus norvegicus [5] = species on record: Rattus norvegicus; test: Compound was tested for its antidiuretic activity; format: functional, Urine
[6] = Ratio of antidiuretic to vasopressor agonistic activity; format: functional, Urine
How it was run: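 Quotient of antidiuretic to vasopressor agonist potency. Each potency was measured by intravenous injection against the USP posterior pituitary standard: antidiuresis in ethanol-anesthetized, water-loaded rats, and pressor response in phenoxybenzamine-treated, urethane-anesthetized rats.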

Rattus norvegicus [7] = species on record: Rattus norvegicus; test: Binding affinity was determined; format: functional, organism-based; details: read-out: pA2 (converted)
Rattus norvegicus [8] = species on record: Rattus norvegicus; test: In vitro anti-oxytocic activity on isolated estrogen treated rat uteri with Mg+2; format: functional; details: read-out: pA2 (converted); how it was run: as §1
Rattus norvegicus [9] = species on record: Rattus norvegicus; test: In vitro anti-oxytocic activity on isolated estrogen treated rat uteri with 0.5 mM Mg+2; Agonist; format: functional; how it was run: as §1
Rattus norvegicus [10] = species on record: Rattus norvegicus; test: In vitro anti-oxytocic activity on isolated estrogen treated rat uteri without Mg+2; Agonist; format: functional; how it was run: as §1
Rattus norvegicus [11] = species on record: Rattus norvegicus; test: In vitro oxytocic activity on isolated estrogen treated rat uteri with 0.5 mM Mg+2

COc1ccc(C[C@@H]2NC(=O)CCSSC[C@@H](C(=O)N3CCC[C@H]3C(=O)N[C@H](CCCN=C(N)N)C(=O)NCC(N)=O)NC(=O)[C@H](CC(N)=O)NC(=O)[C@H](CCC(N)=O)NC(=O)[C@H](Cc3ccccc3)NC2=O)cc1 [listing 1 of 2 here]
Kb (Rattus norvegicus [1]): 11.7 nM
Kb (Rattus norvegicus [2]): 39.8 nM
Kb (Rattus norvegicus [3]): 107 nM

COc1ccc(C[C@@H]2NC(=O)CCSSC[C@@H](C(=O)N3CCC[C@H]3C(=O)N[C@H](CCCN=C(N)N)C(=O)NCC(N)=O)NC(=O)[C@H](CC(N)=O)NC(=O)[C@H](CCC(N)=O)NC(=O)[C@H](Cc3ccccc3)NC2=O)cc1 [listing 2 of 2 here]
ED (Rattus norvegicus [4]): 9.8 nM/kg
Activity (Rattus norvegicus [5]): 236 units/mg

COc1ccc(C[C@@H]2NC(=O)CCSSC[C@@H](C(=O)N3CCC[C@H]3C(=O)N[C@@H](CCCN=C(N)N)C(=O)NCC(N)=O)NC(=O)[C@H](CC(N)=O)NC(=O)[C@H](CCC(N)=O)NC(=O)[C@H](Cc3ccccc3)NC2=O)cc1
Ratio [6]: 202
Activity (Rattus norvegicus [5]): 830 units/mg

CCOc1ccc(C[C@@H]2NC(=O)CCSSC[C@@H](C(=O)N3CCC[C@H]3C(=O)N[C@H](CCCN=C(N)N)C(=O)NCC(N)=O)NC(=O)[C@H](CC(N)=O)NC(=O)[C@H](CCC(N)=O)NC(=O)[C@H](Cc3ccccc3)NC2=O)cc1 [listing 1 of 2 here]
Kb (Rattus norvegicus [1]): 52.5 nM
Kb (Rattus norvegicus [2]): 89.1 nM
Kb (Rattus norvegicus [7]): 129 nM

CCOc1ccc(C[C@@H]2NC(=O)CCSSC[C@@H](C(=O)N3CCC[C@H]3C(=O)N[C@H](CCCN=C(N)N)C(=O)NCC(N)=O)NC(=O)[C@H](CC(N)=O)NC(=O)[C@H](CCC(N)=O)NC(=O)[C@H](Cc3ccccc3)NC2=O)cc1 [listing 2 of 2 here]
ED (Rattus norvegicus [4]): 8.8 nM/kg
Activity (Rattus norvegicus [5]): 30 units/mg

COc1ccc(C[C@@H]2NC(=O)CCSSC[C@@H](C(=O)N3CCC[C@H]3C(=O)N[C@H](CCCN=C(N)N)C(=O)NCC(N)=O)NC(=O)[C@H](CC(N)=O)NC(=O)[C@H](C(C)C)NC(=O)[C@H](Cc3ccccc3)NC2=O)cc1 [listing 1 of 2 here]
Kb (Rattus norvegicus [1]): 17 nM
Kb (Rattus norvegicus [8]): 9.55 nM
Kb (Rattus norvegicus [2]): 9.55 nM
Kb (Rattus norvegicus [7]): 97.7 nM

COc1ccc(C[C@@H]2NC(=O)CCSSC[C@@H](C(=O)N3CCC[C@H]3C(=O)N[C@H](CCCN=C(N)N)C(=O)NCC(N)=O)NC(=O)[C@H](CC(N)=O)NC(=O)[C@H](C(C)C)NC(=O)[C@H](Cc3ccccc3)NC2=O)cc1 [listing 2 of 2 here]
ED (Rattus norvegicus [4]): 8.4 nM/kg
Activity (Rattus norvegicus [5]): 1740 units/mg

CCOc1ccc(C[C@@H]2NC(=O)CCSSC[C@@H](C(=O)N3CCC[C@H]3C(=O)N[C@@H](CCCN=C(N)N)C(=O)NCC(N)=O)NC(=O)[C@H](CC(N)=O)NC(=O)[C@H](CCC(N)=O)NC(=O)[C@H](Cc3ccccc3)NC2=O)cc1 [listing 1 of 2 here]
Kb (Rattus norvegicus [1]): 42.7 nM
Kb (Rattus norvegicus [2]): 39.8 nM
Kb (Rattus norvegicus [7]): 126 nM

CCOc1ccc(C[C@@H]2NC(=O)CCSSC[C@@H](C(=O)N3CCC[C@H]3C(=O)N[C@@H](CCCN=C(N)N)C(=O)NCC(N)=O)NC(=O)[C@H](CC(N)=O)NC(=O)[C@H](CCC(N)=O)NC(=O)[C@H](Cc3ccccc3)NC2=O)cc1 [listing 2 of 2 here]
ED (Rattus norvegicus [4]): 11 nM/kg
Activity (Rattus norvegicus [5]): 242 units/mg

CCOc1ccc(C[C@@H]2NC(=O)CCSSC[C@@H](C(=O)N3CCC[C@H]3C(=O)N[C@H](CCCN=C(N)N)C(=O)NCC(N)=O)NC(=O)[C@H](CC(N)=O)NC(=O)[C@H](C(C)C)NC(=O)[C@H](Cc3ccccc3)NC2=O)cc1 [listing 1 of 2 here]
Kb (Rattus norvegicus [1]): 28.2 nM
Kb (Rattus norvegicus [2]): 22.9 nM
Kb (Rattus norvegicus [7]): 85.1 nM

CCOc1ccc(C[C@@H]2NC(=O)CCSSC[C@@H](C(=O)N3CCC[C@H]3C(=O)N[C@H](CCCN=C(N)N)C(=O)NCC(N)=O)NC(=O)[C@H](CC(N)=O)NC(=O)[C@H](C(C)C)NC(=O)[C@H](Cc3ccccc3)NC2=O)cc1 [listing 2 of 2 here]
ED (Rattus norvegicus [4]): 6.3 nM/kg
Activity (Rattus norvegicus [5]): 132 units/mg

CCOc1ccc(C[C@@H]2NC(=O)CCSSC[C@@H](C(=O)N3CCC[C@H]3C(=O)N[C@@H](CCCN=C(N)N)C(=O)NCC(N)=O)NC(=O)[C@H](CC(N)=O)NC(=O)[C@H](C(C)C)NC(=O)[C@H](Cc3ccccc3)NC2=O)cc1 [listing 1 of 2 here]
Kb (Rattus norvegicus [1]): 12.6 nM
Kb (Rattus norvegicus [2]): 22.9 nM
Kb (Rattus norvegicus [7]): 28.8 nM

CCOc1ccc(C[C@@H]2NC(=O)CCSSC[C@@H](C(=O)N3CCC[C@H]3C(=O)N[C@@H](CCCN=C(N)N)C(=O)NCC(N)=O)NC(=O)[C@H](CC(N)=O)NC(=O)[C@H](C(C)C)NC(=O)[C@H](Cc3ccccc3)NC2=O)cc1 [listing 2 of 2 here]
ED (Rattus norvegicus [4]): 1.9 nM/kg
Activity (Rattus norvegicus [5]): 187 units/mg

COc1ccc(C[C@@H]2NC(=O)CCSSC[C@@H](C(=O)N3CCC[C@H]3C(=O)N[C@@H](CCCN=C(N)N)C(=O)NCC(N)=O)NC(=O)[C@H](CC(N)=O)NC(=O)[C@H](C(C)C)NC(=O)[C@H](Cc3ccccc3)NC2=O)cc1 [listing 1 of 2 here]
Kb (Rattus norvegicus [1]): 11.7 nM
Kb (Rattus norvegicus [2]): 19.5 nM
Kb (Rattus norvegicus [7]): 55 nM

COc1ccc(C[C@@H]2NC(=O)CCSSC[C@@H](C(=O)N3CCC[C@H]3C(=O)N[C@@H](CCCN=C(N)N)C(=O)NCC(N)=O)NC(=O)[C@H](CC(N)=O)NC(=O)[C@H](C(C)C)NC(=O)[C@H](Cc3ccccc3)NC2=O)cc1 [listing 2 of 2 here]
ED (Rattus norvegicus [4]): 3.7 nM/kg
Activity (Rattus norvegicus [5]): 789 units/mg

CC(C)[C@@H]1NC(=O)[C@H](Cc2ccccc2)NC(=O)[C@H](Cc2ccc(O)cc2)NC(=O)CCSSC[C@@H](C(=O)N2CCC[C@H]2C(=O)N[C@@H](CCCN=C(N)N)C(=O)NCC(N)=O)NC(=O)[C@H](CC(N)=O)NC1=O (HELM PEPTIDE1{[O=C(CCS[*:3])[*:2]].Y.F.V.N.C.P.R.G.[am]}$PEPTIDE1,PEPTIDE1,1:R3-6:R3$$$V2.0)
Ratio [6]: 225
agonist potency (Rattus norvegicus [9]): 26 units/mg
agonist potency (Rattus norvegicus [10]): 31 units/mg
Activity (Rattus norvegicus [5]): 1150 units/mg

CC(C)[C@@H]1NC(=O)[C@H](Cc2ccccc2)NC(=O)[C@H](Cc2ccc(O)cc2)NC(=O)CCSSC[C@@H](C(=O)N2CCC[C@H]2C(=O)N[C@H](CCCNC(=N)N)C(=O)NCC(N)=O)NC(=O)[C@H](CC(N)=O)NC1=O (HELM PEPTIDE1{[O=C(CCS[*:3])[*:2]].Y.F.V.N.C.P.[dR].G.[am]}$PEPTIDE1,PEPTIDE1,1:R3-6:R3$$$V2.0)
agonist potency (Rattus norvegicus [9]): 3 units/mg
agonist potency (Rattus norvegicus [10]): 8 units/mg
ED (Rattus norvegicus [4]): 7.2 nM/kg
Activity (Rattus norvegicus [5]): 1230 units/mg

N=C(N)NCCC[C@@H](NC(=O)[C@@H]1CCCN1C(=O)[C@@H]1CSSCCC(=O)N[C@@H](Cc2ccc(O)cc2)C(=O)N[C@@H](Cc2ccccc2)C(=O)N[C@@H](CCC(N)=O)C(=O)N[C@@H](CC(N)=O)C(=O)N1)C(=O)NCC(N)=O (stereo in doubt; form 1) [DESMOPRESSIN]
Ratio [6]: 5
agonist potency (Rattus norvegicus [10]): 54 units/mg
Activity (Rattus norvegicus [5]): 1740 units/mg
agonist potency (Rattus norvegicus [11]): 167 units/mg

N=C(N)NCCC[C@@H](NC(=O)[C@@H]1CCCN1C(=O)[C@@H]1CSSCCC(=O)N[C@@H](Cc2ccc(O)cc2)C(=O)N[C@@H](Cc2ccccc2)C(=O)N[C@@H](CCC(N)=O)C(=O)N[C@@H](CC(N)=O)C(=O)N1)C(=O)NCC(N)=O (stereo in doubt; form 2) [DESMOPRESSIN]
Ratio [6]: 3037
agonist potency (Rattus norvegicus [9]): 2.9 units/mg
agonist potency (Rattus norvegicus [10]): 1.5 units/mg
Activity (Rattus norvegicus [5]): 1200 units/mg
